# In ChEMBL document CHEMBL3272325, “Structure-activity relationships of dimeric Catharanthus alkaloids. 1. Deacetylvinblastine amide (vindesine) sulfate” (J Med Chem, 1978):
# Columns and labels:
# B16 [1] = test: Antitumor activity against mouse B16 cells allografted in B6D2F1 mouse assessed as increase in life span at 3 mg/kg/day, ip administered on day 5, 9 and 13 measured for 56 days relative to untreated control; assay type: functional; conditions: route intraperitoneal
# Method in brief: (§1)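 Male B6D2F1 mice implanted ip on day 0 with 0.25 mL of a 20% (w/v) B16 melanoma brei. Alkaloid sulfate salts given ip on days 1, 5, 9 or on days 5, 9, 13, groups of 10, against 30 untreated controls. Read-outs: median survival time with range of individual deaths, and percent increase in life span, with survivors counted on day 56.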
# B16 [2] = test: Antitumor activity against mouse B16 cells allografted in B6D2F1 mouse assessed as increase in life span at 1.08 mg/kg/day, ip administered on day 5, 9 and 13 measured for 56 days relative to untreated control; assay type: functional; conditions: route intraperitoneal; method in brief: as §1
# B16 [3] = test: Antitumor activity against mouse B16 cells allografted in B6D2F1 mouse assessed as increase in life span at 0.648 mg/kg/day, ip administered on day 1, 5 and 9 measured for 56 days relative to untreated control; assay type: functional; conditions: route intraperitoneal; method in brief: as §1
# [4] = Toxicity in ip dosed mouse allografted with mouse p388 cells after 1 day; assay type: organism-based; conditions: in vivo, read-out: MNTD
# Method in brief: (§2)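 P388 ascites implanted ip in mice, 10 animals per group. Sulfate salts given ip either daily on days 1-9 or as a single dose on day 1. Median life span was calculated using all deaths and survivors. Percent increase in life span was taken over untreated controls. The highest nontoxic dose was noted.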
# [5] = Antitumor activity against mouse Ridgeway osteogenic sarcoma cells allografted in mouse at 0.2 to 0.3 mg/kg/day, ip; assay type: functional; conditions: route intraperitoneal
# Method in brief: (§3)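 Ridgeway osteogenic sarcoma and Gardner lymphosarcoma in mice, with sulfate salts given ip daily on days 1-9. Tumor growth inhibition versus controls scored in bands: +++ = 75-100%, ++ = 50-75%, ± = under 25%.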
# B16 [6] = test: Antitumor activity against mouse B16 cells allografted in B6D2F1 mouse assessed as increase in life span at 0.389 mg/kg/day, ip administered on day 1, 5 and 9 measured for 56 days relative to untreated control; assay type: functional; conditions: route intraperitoneal; method in brief: as §1
# Rhesus monkey = test: Neurotoxicity in iv dosed monkey assessed as peripheral neuropathy; assay type: toxicity, organism-based, Macaca mulatta; conditions: in vivo
# B16 [7] = test: Antitumor activity against mouse B16 cells allografted in B6D2F1 mouse assessed as mean survival time at 1.08 mg/kg/day, ip administered on day 5, 9 and 13 (reference value: 20.0 days); assay type: functional; conditions: route intraperitoneal; method in brief: as §1
# [8] = Antitumor activity against mouse Gardner lymphosarcoma cell allografted in mouse at 0.2 to 0.3 mg/kg/day, ip; assay type: functional; conditions: route intraperitoneal; method in brief: as §3
# B16 [9] = test: Antitumor activity against mouse B16 cells allografted in B6D2F1 mouse assessed as mean survival time at 1.8 mg/kg/day, ip administered on day 1, 5 and 9 (reference value: 20.0 days); assay type: functional; conditions: route intraperitoneal; method in brief: as §1
# P388 [10] = test: Antitumor activity against mouse P388 cells allografted in mouse assessed as increase in life span at 0.27 mg/kg/day, ip administered from day 1 to day 9 relative to untreated control; assay type: functional; conditions: route intraperitoneal; method in brief: as §2
# P388 [11] = test: Antitumor activity against mouse P388 cells allografted in mouse assessed as increase in life span at 0.6 mg/kg/day, ip administered from day 1 to day 9 relative to untreated control; assay type: functional; conditions: route intraperitoneal; method in brief: as §2
# B16 [12] = test: Antitumor activity against mouse B16 cells allografted in B6D2F1 mouse assessed as mean survival time at 0.389 mg/kg/day, ip administered on day 1, 5 and 9 (reference value: 20.0 days); assay type: functional; conditions: route intraperitoneal; method in brief: as §1
# P388 [13] = test: Antitumor activity against mouse P388 cells allografted in mouse assessed as increase in life span at 0.10 mg/kg/day, ip administered from day 1 to day 9 relative to untreated control; assay type: functional; conditions: route intraperitoneal; method in brief: as §2
# P388 [14] = test: Antitumor activity against mouse P388 cells allografted in mouse assessed as increase in life span at 0.9 mg/kg/day, ip administered from day 1 to day 9 relative to untreated control; assay type: functional; conditions: route intraperitoneal; method in brief: as §2
# B16 [15] = test: Antitumor activity against mouse B16 cells allografted in B6D2F1 mouse assessed as mean survival time at 1.8 mg/kg/day, ip administered on day 5, 9 and 13 (reference value: 20.0 days); assay type: functional; conditions: route intraperitoneal; method in brief: as §1
# B16 [16] = test: Antitumor activity against mouse B16 cells allografted in B6D2F1 mouse assessed as mean survival time at 0.389 mg/kg/day, ip administered on day 5, 9 and 13 (reference value: 20.0 days); assay type: functional; conditions: route intraperitoneal; method in brief: as §1
# B16 [17] = test: Antitumor activity against mouse B16 cells allografted in B6D2F1 mouse assessed as increase in life span at 1.08 mg/kg/day, ip administered on day 1, 5 and 9 measured for 56 days relative to untreated control; assay type: functional; conditions: route intraperitoneal; method in brief: as §1
# [18] = Antitumor activity against mouse P1534(J) cells allografted in mouse assessed as tumor growth inhibition at 0.2 mg/kg/day, ip administered from day 1 to day 9 relative to unreated control; assay type: functional; conditions: P1534J, route intraperitoneal, read-out: TGI
# Method in brief: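 P1534(J) leukemia implanted subcutaneously in mice. Sulfate salts given ip daily on days 1-9. Read-out was percent inhibition of tumor growth relative to untreated controls. The highest nontoxic dose was recorded.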
smiles,measurement,setting,value
CC[C@]1(O)C[C@@H]2CN(CCc3c([nH]c4ccccc34)[C@@](C(=O)OC)(c3cc4c(cc3OC)N(C)[C@H]3[C@@](O)(C(N)=O)[C@H](O)[C@]5(CC)C=CCN6CC[C@]43[C@@H]65)C2)C1.O=S(=O)(O)O [VINDESINE SULFATE],ILS at 3 mg/kg/day,B16 [1],48%
same,ILS at 1.08 mg/kg/day,B16 [2],58%
same,ILS at 0.648 mg/kg/day,B16 [3],75%
same,MTD at 24 h,[4],13.5 mg/kg/day
same,TGI,[5],75%
same,ILS at 0.389 mg/kg/day,B16 [6],85%
same,Activity,Rhesus monkey,Non-toxic
same,MST,B16 [7],31.5 days
same,TGI,[8],75%
same,MST,B16 [9],48.5 days
same,ILS at 0.27 mg/kg/day,P388 [10],172%
same,ILS at 0.6 mg/kg/day,P388 [11],213%
same,MST,B16 [12],37 days
same,ILS at 0.1 mg/kg/day,P388 [13],109%
same,ILS at 0.9 mg/kg/day,P388 [14],177%
same,MST,B16 [15],39 days
same,MST,B16 [16],25 days
same,ILS at 1.08 mg/kg/day,B16 [17],110%
same,inhibition in vivo at 0.2 mg/kg/day,[18],74%
